# According to ChEMBL document CHEMBL2040797, “Synthesis of benzimidazoles bearing oxadiazole nucleus as anticancer agents” (2012):
# Columns and labels:
# Type in all cases: functional
# [1] = tested on: HOP-92; assay: Cytotoxicity against human HOP92 cells after 48 hrs by sulforhodamine B assay; conditions: HOP-92, 48 h
# How it was run: (§1)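 NCI 60-panel screen. Cells were grown in RPMI 1640 with 5% FBS and L-glutamine and plated at 5000–40,000 cells/well according to doubling time. They were preincubated 24 h at 37 °C, 5% CO2, then exposed 48 h to five 10-fold dilutions. Adherent cells were fixed with cold TCA, final 10%; suspension cells were fixed after settling. Cells were stained with 0.4% SRB and read at 515 nm. Tz/C/Ti growth curves gave GI50, TGI and LC50.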
# [2] = tested on: MDA-MB-435; assay: Growth inhibition of human MDA-MB-435 cells at 10 uM after 48 hrs by sulforhodamine B assay; conditions: MDA-MB-435, 48 h, read-out: GI
# How it was run: (§2)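 NCI one-dose primary screen at 10 (printed mM) across the 60-line panel. Cells in RPMI 1640 with 5% FBS and 2 mM L-glutamine, plated at 5000–40,000 cells/well and incubated 24 h before dosing. Exposure 48 h at 37 °C, 5% CO2. Adherent cells were fixed with cold TCA, suspension cells fixed after settling. SRB stain, absorbance 515 nm. Reported as percent growth of treated cells relative to control.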
# [3] = tested on: DU-145; assay: Growth inhibition of human DU145 cells at 10 uM after 48 hrs by sulforhodamine B assay; conditions: DU-145, 48 h, read-out: GI; how it was run: as §2
# [4] = tested on: NCI-H226; assay: Cytotoxicity against human NCI-H226 cells after 48 hrs by sulforhodamine B assay; conditions: NCI-H226, 48 h; how it was run: as §1
# [5] = tested on: NCI/ADR-RES; assay: Growth inhibition of human NCI/ADR-RES cells at 10 uM after 48 hrs by sulforhodamine B assay; conditions: read-out: GI; how it was run: as §2
# [6] = tested on: NCI-H460; assay: Growth inhibition of human NCI-H460 cells at 10 uM after 48 hrs by sulforhodamine B assay; conditions: NCI-H460, 48 h, read-out: GI; how it was run: as §2
# [7] = tested on: OVCAR-8; assay: Growth inhibition of human OVCAR8 cells at 10 uM after 48 hrs by sulforhodamine B assay; conditions: OVCAR-8, 48 h, read-out: GI; how it was run: as §2
# [8] = tested on: UACC-62; assay: Cytotoxicity against human UACC62 cells after 48 hrs by sulforhodamine B assay; conditions: UACC-62, 48 h
# How it was run: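 NCI 60 panel five-dose screen. Cells in RPMI 1640 with 5% FBS and 2 mM L-glutamine, plated at 5000–40,000 cells/well and preincubated 24 h. Compounds were tested at five 10-fold concentrations (0.01–100) for 48 h at 37 °C, 5% CO2. Cells were fixed with TCA and stained with SRB, absorbance 515 nm. GI50, TGI and LC50 were taken from % growth curves against time-zero and control.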
# [9] = tested on: PC-3; assay: Cytotoxicity against human PC3 cells after 48 hrs by sulforhodamine B assay; conditions: PC-3, 48 h; how it was run: as §1
# [10] = tested on: SF-295; assay: Cytotoxicity against human SF295 cells after 48 hrs by sulforhodamine B assay; conditions: SF-295, 48 h; how it was run: as §1
# [11] = tested on: RPMI-8226; assay: Growth inhibition of human RPMI8226 cells at 10 uM after 48 hrs by sulforhodamine B assay; conditions: RPMI-8226, 48 h, read-out: GI; how it was run: as §2
# [12] = tested on: K562; assay: Growth inhibition of human K562 cells at 10 uM after 48 hrs by sulforhodamine B assay; conditions: K562, 48 h, read-out: GI; how it was run: as §2
# [13] = tested on: HT-29; assay: Growth inhibition of human HT-29 cells at 10 uM after 48 hrs by sulforhodamine B assay; conditions: HT-29, 48 h, read-out: GI; how it was run: as §2
# [14] = tested on: OVCAR-3; assay: Growth inhibition of human OVCAR3 cells at 10 uM after 48 hrs by sulforhodamine B assay; conditions: OVCAR-3, 48 h, read-out: GI; how it was run: as §2
# [15] = tested on: HCT-15; assay: Growth inhibition of human HCT15 cells at 10 uM after 48 hrs by sulforhodamine B assay; conditions: HCT-15, 48 h, read-out: GI; how it was run: as §2
# [16] = tested on: BT-549; assay: Cytotoxicity against human BT549 cells after 48 hrs by sulforhodamine B assay; conditions: BT-549, 48 h; how it was run: as §1
# [17] = tested on: PC-3; assay: Growth inhibition of human PC3 cells at 10 uM after 48 hrs by sulforhodamine B assay; conditions: PC-3, 48 h, read-out: GI; how it was run: as §2
# [18] = tested on: MCF7; assay: Growth inhibition of human MCF7 cells at 10 uM after 48 hrs by sulforhodamine B assay; conditions: MCF7, 48 h, read-out: GI; how it was run: as §2
# [19] = tested on: HT-29; assay: Cytotoxicity against human HT-29 cells after 48 hrs by sulforhodamine B assay; conditions: HT-29, 48 h; how it was run: as §1
# [20] = tested on: Malme-3M; assay: Cytotoxicity against human MALME-3M cells after 48 hrs by sulforhodamine B assay; how it was run: as §1
# [21] = tested on: EKVX; assay: Cytotoxicity against human EKVX cells after 48 hrs by sulforhodamine B assay; how it was run: as §1
# [22] = tested on: M14; assay: Cytotoxicity against human M14 cells after 48 hrs by sulforhodamine B assay; conditions: M14, 48 h; how it was run: as §1
# [23] = tested on: OVCAR-4; assay: Growth inhibition of human OVCAR4 cells at 10 uM after 48 hrs by sulforhodamine B assay; conditions: OVCAR-4, 48 h, read-out: GI; how it was run: as §2
# [24] = Cytotoxicity against human Hs 578T cells after 48 hrs by sulforhodamine B assay; how it was run: as §1
# [25] = tested on: EKVX; assay: Growth inhibition of human EKVX cells at 10 uM after 48 hrs by sulforhodamine B assay; conditions: read-out: GI; how it was run: as §2
# [26] = tested on: A549; assay: Growth inhibition of human A549 cells at 10 uM after 48 hrs by sulforhodamine B assay; conditions: A549, 48 h, read-out: GI; how it was run: as §2
# [27] = tested on: IGROV-1; assay: Growth inhibition of human IGROV1 cells at 10 uM after 48 hrs by sulforhodamine B assay; conditions: IGROV-1, 48 h, read-out: GI; how it was run: as §2
# [28] = tested on: IGROV-1; assay: Cytotoxicity against human IGROV1 cells after 48 hrs by sulforhodamine B assay; conditions: IGROV-1, 48 h; how it was run: as §1
# [29] = tested on: Malme-3M; assay: Growth inhibition of human MALME-3M cells at 10 uM after 48 hrs by sulforhodamine B assay; conditions: read-out: GI; how it was run: as §2
# [30] = tested on: HCT-116; assay: Cytotoxicity against human HCT116 cells after 48 hrs by sulforhodamine B assay; conditions: HCT-116, 48 h; how it was run: as §1
# [31] = read-out: LC50 (the source's name)
structure (smiles),measurement,setting,value
O=C(CCc1nnc(-c2ccc(Cl)cc2Cl)o1)c1nc2ccccc2[nH]1,GI50,[1],1.77 µM
same,TGI,[1],15.8 µM
same,CC50,[1]; [31],100 µM
same,inhibition of growth at 10 µM,[2],101%
same,inhibition of growth at 10 µM,[3],17.8%
same,GI50,[4],6.66 µM
same,TGI,[4],31.2 µM
same,CC50,[4]; [31],100 µM
same,inhibition of growth at 10 µM,[5],36.7%
same,inhibition of growth at 10 µM,[6],22.7%
same,inhibition of growth at 10 µM,[7],42.8%
same,GI50,[8],3.34 µM
same,TGI,[8],27.8 µM
same,CC50,[8]; [31],100 µM
same,GI50,[9],3.71 µM
same,TGI,[9],100 µM
same,CC50,[9]; [31],100 µM
same,GI50,[10],5.98 µM
same,TGI,[10],42.9 µM
same,CC50,[10]; [31],100 µM
same,inhibition of growth at 10 µM,[11],69.1%
same,inhibition of growth at 10 µM,[12],97.8%
same,inhibition of growth at 10 µM,[13],90.6%
same,inhibition of growth at 10 µM,[14],33.6%
same,inhibition of growth at 10 µM,[15],18.5%
same,GI50,[16],7.54 µM
same,TGI,[16],92.5 µM
same,CC50,[16]; [31],100 µM
same,inhibition of growth at 10 µM,[17],46.9%
same,inhibition of growth at 10 µM,[18],55.3%
same,GI50,[19],3.77 µM
same,TGI,[19],55.1 µM
same,CC50,[19]; [31],100 µM
same,GI50,[20],13 µM
same,TGI,[20],52.6 µM
same,CC50,[20]; [31],100 µM
same,GI50,[21],5.48 µM
same,TGI,[21],100 µM
same,CC50,[21]; [31],100 µM
same,GI50,[22],5.86 µM
same,TGI,[22],31.5 µM
same,CC50,[22]; [31],100 µM
same,inhibition of growth at 10 µM,[23],41.2%
same,GI50,[24],9.71 µM
same,TGI,[24],93.9 µM
same,CC50,[24]; [31],100 µM
same,inhibition of growth at 10 µM,[25],39%
same,inhibition of growth at 10 µM,[26],30.3%
same,inhibition of growth at 10 µM,[27],42.4%
same,GI50,[28],5.26 µM
same,TGI,[28],39.1 µM
same,CC50,[28]; [31],100 µM
same,inhibition of growth at 10 µM,[29],20.7%
same,GI50,[30],3.33 µM
same,TGI,[30],13.5 µM
same,CC50,[30]; [31],52.5 µM
